Measurements from the RNAGym collection of RNA variant scans (doi:10.1126/science.aae0568).
This sample holds only a part of the variants without activity.

B1: tRNA (parent)
chain: GUUCCGUUGGCGUAAUGGUAACGCGUCUCCCUCCUAAGGAGAAGACUGCGGGUUCGAGUCCCGUACGGAACG

Variants of: B1
Assay: yeast fitness relative to wild type (ratio to wild type); higher = fitter; tRNA-Arg(CCU), competitive growth, 37 C, YPD
Method in brief: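 Changes in genotype frequencies gave Darwinian fitness relative to wild type. Frequencies were read by 100-nucleotide paired-end sequencing of gene amplicons before and after pooled Saccharomyces cerevisiae strains, carrying tRNA-Arg(CCU) gene variants at the native locus, were competed in YPD at 37°C for 24 hours in six replicates. A genotype was kept only with ≥ 100 starting reads, and estimates < 0.5 were set to 0.5.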

Row | Variant | yeast fitness
1 | C31G C33U A42G U64C A65G | ≤ 0.5
2 | C31G C33U U54G C55A | ≤ 0.5
3 | C31G C34G | 0.629
4 | C31G C34G A36G C66A | ≤ 0.5
5 | C31G C34U A40C A69C | ≤ 0.5
6 | C31G C34U A40C C66A | ≤ 0.5
7 | C31G C34U A40C G63C | ≤ 0.5
8 | C31G C34U A42U | 0.612
9 | C31G C34U A42U A70C | ≤ 0.5
10 | C31G C34U A57U | 0.561
11 | C31G C34U C46U G56A | ≤ 0.5
12 | C31G C34U C46U G56A C62U | ≤ 0.5
13 | C31G C34U C46U G56A G63A | ≤ 0.5
14 | C31G C34U C55U G58A C61U | 0.586
15 | C31G C34U C55U G63A | ≤ 0.5
16 | C31G C34U G38A | 0.53
17 | C31G C34U G56A G58C | ≤ 0.5
18 | C31G C34U G67U | ≤ 0.5
19 | C31G C46A G63C A65U | 0.509
20 | C31G C46G | 1.04
21 | C31G C46G C61G | ≤ 0.5
22 | C31G C46G C61G A69U | ≤ 0.5
23 | C31G C46U C49U G56C | ≤ 0.5
24 | C31G C49A | 0.734

Row | Variant | yeast fitness
25 | C31G C49G C62U G67C | ≤ 0.5
26 | C31G C49U | 0.92
27 | C31G C49U G50C A69U | ≤ 0.5
28 | C31G C55A | 0.605
29 | C31G C55G U64C | ≤ 0.5
30 | C31G C55U U59A | 0.559
31 | C31G C60G C62A | 0.624
32 | C31G C60G C62U G68A | ≤ 0.5
33 | C31G C61A | 0.65
34 | C31G C61A G67C | ≤ 0.5
35 | C31G C61U G67A | ≤ 0.5
36 | C31G C61U G68A | ≤ 0.5
37 | C31G C62A A70C | 0.54
38 | C31G C62U | 1.07
39 | C31G C62U A65G | 0.71
40 | C31G C66A | 0.702
41 | C31G C66G A69G | 0.545
42 | C31G G38A | 0.802
43 | C31G G38A G63U | ≤ 0.5
44 | C31G G38A U54A | ≤ 0.5
45 | C31G G38C | 0.826
46 | C31G G38C A43U C62G | ≤ 0.5
47 | C31G G39A A70G | 0.553
48 | C31G G41C | 0.696

Row | Variant | yeast fitness
49 | C31G G41C G50C | 0.533
50 | C31G G41C G50C C60U A69C | ≤ 0.5
51 | C31G G44A | 1.07
52 | C31G G44C A65G A69C | ≤ 0.5
53 | C31G G44C A69C | 0.611
54 | C31G G44C C46U | 1
55 | C31G G44C U53C A65U | ≤ 0.5
56 | C31G G44U A70C | ≤ 0.5
57 | C31G G48A | 0.925
58 | C31G G48A U59C | 0.793
59 | C31G G48C G58A | 0.821
60 | C31G G50A | 0.837
61 | C31G G50C | 0.738
62 | C31G G51A U59A | ≤ 0.5
63 | C31G G51C | 0.756
64 | C31G G51C C66U | 0.566
65 | C31G G51C G56A U64A | ≤ 0.5
66 | C31G G52A | 0.755
67 | C31G G52A U59A | ≤ 0.5
68 | C31G G52C | 0.531
69 | C31G G52C A57U | 0.599
70 | C31G G56A U59C A65C A70G | ≤ 0.5
71 | C31G G56C | 0.632
72 | C31G G56C C61A | ≤ 0.5

Row | Variant | yeast fitness
73 | C31G G58A | 0.785
74 | C31G G58C G67C | 0.533
75 | C31G G63C | 0.614
76 | C31G G67A | 0.859
77 | C31G G67C | 0.888
78 | C31G G67U A69C | 0.526
79 | C31G U32A | 0.766
80 | C31G U32A C49U C62A | ≤ 0.5
81 | C31G U32A G56C | 0.6
82 | C31G U32A U53G | 0.646
83 | C31G U32C A37U A69C | ≤ 0.5
84 | C31G U32C G39C | 0.507
85 | C31G U32G | 0.556
86 | C31G U32G C33U A70G | ≤ 0.5
87 | C31G U32G C55A C62G A65U | 0.688
88 | C31G U35A | 0.659
89 | C31G U35A A65U | 0.622
90 | C31G U47A | 0.847
91 | C31G U47G C49G C60U C62G | ≤ 0.5
92 | C31G U53A | 0.694
93 | C31G U54C | 0.798
94 | C31G U59C | 0.871
95 | C31G U59G | 0.734
96 | C31G U64A A69C | ≤ 0.5

Row | Variant | yeast fitness
97 | C31G U64C | 0.777
98 | C31G U64G | 0.714
99 | C31U | 0.986
100 | C31U A36C A45C C61G | ≤ 0.5
101 | C31U A36C G38A | 0.558
102 | C31U A36G | 0.857
103 | C31U A36G A45U | 0.593
104 | C31U A36G A57U | ≤ 0.5
105 | C31U A36U | 0.591
106 | C31U A36U A43C C55G | ≤ 0.5
107 | C31U A36U A45C C46G G48C | 0.53
108 | C31U A36U A45C C62U | ≤ 0.5
109 | C31U A36U A69C | 0.591
110 | C31U A36U G51A A70U | 0.693
111 | C31U A37C A43U G50C A57G | 0.586
112 | C31U A37C A43U G50C A69U | ≤ 0.5
113 | C31U A37C G63A | ≤ 0.5
114 | C31U A37C U64A | ≤ 0.5
115 | C31U A37G | 0.69
116 | C31U A37G A45C A70C | ≤ 0.5
117 | C31U A37G A45C C62G | 0.593
118 | C31U A37G C62G | 0.517
119 | C31U A37G U54A | ≤ 0.5
120 | C31U A37U | 0.744

Row | Variant | yeast fitness
121 | C31U A37U C46A C49A C55A C66G | 0.663
122 | C31U A37U C60G | ≤ 0.5
123 | C31U A40C | 0.937
124 | C31U A40C A65C | 0.817
125 | C31U A40C C46G | 0.744
126 | C31U A40C G56A A57U | ≤ 0.5
127 | C31U A40G | 0.786
128 | C31U A40G A42C G44A A45U | ≤ 0.5
129 | C31U A40G A70U | 0.55
130 | C31U A40G C46G A65G | ≤ 0.5
131 | C31U A40G C61G | ≤ 0.5
132 | C31U A40G G63A A70U | ≤ 0.5
133 | C31U A40G U54C A70U | 0.527
134 | C31U A40U | 0.975
135 | C31U A40U A70U | 0.7
136 | C31U A40U C66A | ≤ 0.5
137 | C31U A40U U59C A70U | ≤ 0.5
138 | C31U A42C G44A A45U | 0.55
139 | C31U A42C G67A | 0.628
140 | C31U A42G C62U | 0.583
141 | C31U A42G G50A | 0.629
142 | C31U A42U | 0.957
143 | C31U A42U A70U | 1.14
144 | C31U A43C | 1.17

Row | Variant | yeast fitness
145 | C31U A43C U54C A65C | ≤ 0.5
146 | C31U A43G C66U | 0.724
147 | C31U A43G U53C | 0.513
148 | C31U A43U | 1.11
149 | C31U A43U G48A A57U G67C | ≤ 0.5
150 | C31U A43U G48A U53A | 0.587
151 | C31U A43U G48A U53A C62U | ≤ 0.5
152 | C31U A45C U47C A70U | ≤ 0.5
153 | C31U A45G | 0.932
154 | C31U A45U A69U | 1
155 | C31U A45U C46G | 0.94
156 | C31U A45U C55U | ≤ 0.5
157 | C31U A45U G56C | ≤ 0.5
158 | C31U A57C G58A A69G | 0.554
159 | C31U A57G | 1.06
160 | C31U A57U | 0.619
161 | C31U A65U | 0.955
162 | C31U A65U G68U | 0.699
163 | C31U A69G | 0.924
164 | C31U A69U | 0.999
165 | C31U A70G | 1.1
166 | C31U C33A | 0.585
167 | C31U C33A A69U | ≤ 0.5
